Bioassay records (PubChem)
Compounds with a hit are over-represented: about 2% of the library has one in this group of screens.
Granule exo inh: LAMP-1 surface exposure blockers, TALL-104 cells – cell-based, flow cytometry, MLPCN library, primary screen. 360,000 compounds, 0.66% hits. AID 651702, 2012. inhibition, % at 10 µM. TALL-104 LAMP-1 surface exposure; cells stimulated with thapsigargin and PMA;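 active means inhibition above about 55%, limit read from the data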
ABCB6 inh MLPCN: ABCB6 transporter inhibitors, primary screen, K562-ABCB6 cells, flow cytometry, MLPCN library; K562-ABCB6 porphyrin accumulation, 1 h; active compounds read low; fluorescence ratio to DMSO, % at 10 µM; 360,000 compounds, 0.19% hits;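 active means fluorescence ratio to DMSO below 75%, the collection mean minus 3 SD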;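 further: signal is porphyrin accumulated inside mitochondria; 100% equals median channel fluorescence of DMSO control wells; lower ratio means ABCB6 inhibition with less porphyrin fluorescence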
Target sequence (Q9NP58 whole entry, looked up): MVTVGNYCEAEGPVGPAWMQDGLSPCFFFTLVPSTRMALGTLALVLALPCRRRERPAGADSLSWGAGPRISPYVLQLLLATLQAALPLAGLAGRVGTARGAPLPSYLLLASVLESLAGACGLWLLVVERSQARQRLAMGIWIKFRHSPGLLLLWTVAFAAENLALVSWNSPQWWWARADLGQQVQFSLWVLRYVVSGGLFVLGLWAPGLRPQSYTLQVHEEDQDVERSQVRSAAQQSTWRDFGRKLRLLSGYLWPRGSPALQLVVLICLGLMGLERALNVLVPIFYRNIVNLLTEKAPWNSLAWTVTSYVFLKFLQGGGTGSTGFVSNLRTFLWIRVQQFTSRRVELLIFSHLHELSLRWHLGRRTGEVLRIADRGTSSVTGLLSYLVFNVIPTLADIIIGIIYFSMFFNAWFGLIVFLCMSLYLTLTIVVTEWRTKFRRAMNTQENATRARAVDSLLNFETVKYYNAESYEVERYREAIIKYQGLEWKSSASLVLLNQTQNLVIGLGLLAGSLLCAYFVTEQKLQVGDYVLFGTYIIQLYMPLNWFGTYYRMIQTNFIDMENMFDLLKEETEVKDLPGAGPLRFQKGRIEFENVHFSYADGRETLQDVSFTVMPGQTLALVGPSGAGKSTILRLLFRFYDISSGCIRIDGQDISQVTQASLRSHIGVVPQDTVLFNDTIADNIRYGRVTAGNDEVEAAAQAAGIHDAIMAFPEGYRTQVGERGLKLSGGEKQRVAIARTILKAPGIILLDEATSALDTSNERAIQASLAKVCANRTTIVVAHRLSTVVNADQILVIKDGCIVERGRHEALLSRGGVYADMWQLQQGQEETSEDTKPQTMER
DAGLB inhibitor: DAGLB lipase inhibitors, primary screen, biochemical, fluorescence, HTS; Diacylglycerol lipase-beta (Homo sapiens), Q8NCG7; HEK293T DAGLB membrane lysate, EnzChek fluorogenic substrate; inhibition, % at 5.17 µM; 340,000 compounds, 0.059% hits; AID 504411, 2011; in the data active means inhibition above about 34%;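 further: 0% = enzyme with vehicle and 100% = wells lacking enzyme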
FGF22 binding: binders of human FGF22 protein, primary screen, FGF22 synaptogenesis inhibitor project, biophysical, thermal shift, single point | activity (Tm shift, normalised), % at 9.99 µM | 340,000 compounds, 1.5% hits | recombinant FGF22 thermal shift, SYPRO orange fluorescence; percent of sucrose octasulfate shift, DMSO zero | Fibroblast growth factor 22 (Homo sapiens), Q9HCT0;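 active means mean Tm shift, scaled 0 neutral to 100 positive control, at about 1.3% or above, every replicate too, limit read from the data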
MT1-MMP act inh: blockers of MT1-MMP proenzyme processing, primary screen, HT1080 RFP-PRO-GFP cells, GFP/RFP fluorescence. 360,000 compounds, 0.061% hits. AID 651647, 2012. GFP/RFP ratio change, % at 20 µM. GFP/RFP ratio fluorescence, overnight; percent of plate control window, DMSO zero. Matrix metalloproteinase-14 (Homo sapiens), P50281;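 active means GFP/RFP ratio change of at least 30% with cell ATP level not reduced by more than half and red fluorescence within 50% of control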
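Test system: HT1080 cells expressing an RFP-PRO-GFP fluorescent reporter construct / Compound dosing: single-point 20 µM compound, 1% DMSO / Schedule: cells overnight before dosing, compound overnight, 37 °C, 5% CO2 / Evaluation: GFP/RFP fluorescence ratio / Control set: DMSO and RFP-L50D-GFP cell wells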
VLA-4 inh: inhibition in human VLA-4 binding assay, primary screen, VLA-4 allosteric modulator project, MLPCN library, flow cytometry, VLA-4 expressing cells; AID 2557, 2010; Integrin alpha-4 (Homo sapiens), P13612; inhibition, % (about 7 µM as worked out from the volumes in the protocol); ligand binding flow cytometry; 330,000 compounds, 0.2% hits; in the data active means inhibition above about 50%
* = called active by the depositor; i = inactive; / = no result given; ! = not confirmed by another sample.

SMILES	Granule exo inh	ABCB6 inh MLPCN	DAGLB inhibitor	FGF22 binding	MT1-MMP act inh	VLA-4 inh
COc1ccc(C(=O)Nc2ccc3c(c2)C(=O)N(C)C[C@@H](OC)[C@H](C)CN[C@@H](C)CO3)cc1	/	/	/	0	/	/
Cc1nn(-c2ccccc2)c(Cl)c1/C=N/NC(=O)CNC(=O)c1ccccc1Cl	6	97	-3	44*	-4	-3
c1ccc(-c2nc(NCc3cccs3)c3ccccc3n2)cc1	10	104	-4	0	4	-24
O=C(COC(=O)CNC(=O)c1ccccc1F)Nc1cccnc1Cl	-1	92	0	43*	8	10
Cc1ccc(S(=O)(=O)N[C@@H]2CC[C@@H](CC(=O)N3CCN(c4ccccc4)CC3)O[C@@H]2CO)cc1	/	/	/	0	/	/
COc1cc(OC)cc(-c2nc3ccccc3c(=O)n2OC(=O)c2ccc(Br)cc2)c1	0	109	-1	1.7*	7	-1
CO[C@H]1CN(C)C(=O)c2cc(NC(C)=O)ccc2OC[C@H](C)N(C(=O)C2CCOCC2)C[C@H]1C	/	/	/	0	/	/
CCCCN(C)C(=O)c1cccc(OC2CCN(CC(C)(C)C)CC2)c1	-1	100	0	0	0	17
CN/N=C/c1ccc(C#N)cc1	-2	97	0	43*	0	-2
CN(C)c1ccc(C(=S)N2CCNCC2)cc1	0	96	0	/	-8	-17
C[C@@H]1CN([C@H](C)CO)C(=O)c2cccc(NC(=O)Nc3ccc4c(c3)OCO4)c2O[C@@H]1CN(C)S(=O)(=O)c1cn(C)cn1	/	/	/	-1	/	/
CCOC(=O)C1(Cc2cccc(OC)c2)CCN(CC(O)CO)CC1 (centres undefined)	-1	98	-1	0	-2	3
C[C@@H]1CN([C@@H](C)CO)C(=O)c2cc(NS(=O)(=O)c3cn(C)cn3)ccc2O[C@@H]1CN(C)S(=O)(=O)c1ccc(Cl)cc1	/	/	/	0	/	/
CCCSC1=C(C#N)C(c2cccs2)CC(=O)N1 (centres undefined)	90*	86	0	0	5	-3
O=C(COC(=O)/C=C/c1ccc(F)cc1)NCc1ccco1	-16	101	-1	43*	7	-5
Cc1c(CN2CCCC(CO)(Cc3cccc(Cl)c3)C2)cnn1C (centres undefined)	11	148	1	43*	-5	0
CCOC(=O)C1=C(N)OC2=C(C(=O)CC(C)(C)C2)C1c1ccc(C)s1 (centres undefined)	1	95	-2	44*	1	19
O=C(Nc1nc2c(s1)CCCC2)c1ccc2ncsc2c1	14	93	-1	1.7*	-3	2
CCOC(=O)C1(Cc2ccccc2C)CCCN(C(=O)c2cc(CC)nn2C)C1 (centres undefined)	-2	100	-1	43*	-4	0
Cc1ccc2nc3cc([N+](=O)[O-])cc([N+](=O)[O-])c3cc2c1	63*	110	8	0	-38	/
C[C@H](CO)N1C[C@H](C)[C@@H](CN(C)Cc2ccc(C(=O)O)cc2)Oc2ccc(NC(=O)C3CCCCC3)cc2CC1=O	/	/	/	0	/	/
CNC[C@@H]1Oc2c(NS(=O)(=O)c3cccs3)cccc2C(=O)N([C@@H](C)CO)C[C@@H]1C	/	/	/	0	/	/
C=CCc1c(C)nc(-c2ccccc2)nc1N/N=C/c1ccncc1	16	97	-1	43*	-3	-4
CN(C)Cc1cc(C(C)(C)c2ccccc2)ccc1O	9	95	2	43*	-2	/
COc1ccccc1C(CNC(=O)c1cccc(S(=O)(=O)N2CCCc3ccccc32)c1)N(C)C (centres undefined)	-4	97	-2	0	-2	/
SMILES	Granule exo inh	ABCB6 inh MLPCN	DAGLB inhibitor	FGF22 binding	MT1-MMP act inh	VLA-4 inh
O=C(NCc1ccc(F)cc1)Nc1cccc(Cl)c1	0	97	-4	44*	3	-15
Cc1ccc(N=c2c([N+](=O)[O-])nn(-c3ccc4c(c3)OCCO4)n2O)cc1F	2	96	5	43*	2	4
Cc1ccc(C2CC(c3ccccc3)=NN2C(=S)Nc2ccccc2)o1 (centres undefined)	97*	106	-7	/	-5	14
COc1ccc2c3c(n(C)c2c1)[C@@H](CO)N(S(C)(=O)=O)CC31CN(C(=O)c2ccccn2)C1	/	/	/	0	/	/
COc1ccc2c3c([nH]c2c1)[C@@H](CO)N(Cc1cc(F)ccc1F)CC31CCN(C(C)=O)CC1	/	/	/	0	/	/
CC(C)NC(=O)CCCc1ccccc1	-2	97	-3	/	/	5
CC(=O)NC1C(=O)N=C(SCC(=O)Nc2ccc(C(F)(F)F)cc2Cl)NC1=O (centres undefined)	0	102	-4	44*	-2	0
CCN(CC)S(=O)(=O)c1ccc(F)cc1	-1	105	0	/	5	-7
Cc1noc(C)c1S(=O)(=O)N(C)C[C@H]1Oc2ccc(NS(=O)(=O)c3cn(C)cn3)cc2CC(=O)N([C@H](C)CO)C[C@H]1C	/	/	/	0	/	/
COC(=O)C1(N2C(=O)O[C@@H](Cc3ccccc3)[C@H]2/C=C/C2CC2)CCCC1	/	/	/	0	/	/
O=[N+]([O-])c1cc(CN2CCN(c3cccc(C(F)(F)F)c3)CC2)c2cccnc2c1O	/	/	/	43*	/	19
Cc1noc(C)c1NC(=O)Nc1cccc2c1O[C@@H](CN(C)S(=O)(=O)c1ccc(F)cc1)[C@@H](C)CN([C@@H](C)CO)C2=O	/	/	/	0	/	/
O=C1NC(Cc2c[nH]c3ccccc23)C(=O)N1Cc1cccc2ccccc12 (centres undefined)	5	94	-1	43*	9	4
C[C@H](CO)N1C[C@H](C)[C@@H](CN(C)C(=O)NC2CCCCC2)OCCCC[C@H](C)Oc2ccc(NC(=O)c3ccncc3)cc2C1=O	/	/	/	0	/	/
NC(=NCCc1ccccc1)NS(=O)(=O)c1cccs1	9	95	-2	43*	-1	1
CCOC(=O)c1c(SCCN2CCCCC2)n(-c2ccccc2)c(=S)n(-c2ccccc2)c1=O	69*	96	-1	0	-2	/
Cc1ccc(-c2csc3ncnc(Oc4cccc5ccc(C)nc45)c23)cc1	-2	109	-1	44*	-14	-10
CCOC(=O)C(CC)Sc1ccc2nnc(CCNS(=O)(=O)c3ccccc3)n2n1 (centres undefined)	2	95	0	44*	-2	1
COc1ccc(C2C([N+](=O)[O-])=C(C)N(C)C(=O)N2C)cc1OC (centres undefined)	0	94	1	0	-1	20
COc1cc(C(=O)O/N=C2/C=CC(=O)C(C)=C2C)cc(OC)c1OC	6	99	-2	/	1	/
CCNC(=O)C[C@@H]1CC[C@@H]2[C@H](COc3ccc(NC(=O)c4cccs4)cc3C(=O)N2C)O1	/	/	/	0	/	/
